From ChEMBL document CHEMBL4184148 (Bioorg Med Chem Lett, 2017)

How the values were obtained:
[1] = tested on: Proto-oncogene tyrosine-protein kinase receptor Ret (Homo sapiens), P07949 [V804M]; assay: Binding affinity to human partial length RET V804M mutant (E713 to D1014 residues) expressed in Escherichia coli BL21 at 1 uM by Kinomescan method relative to control
[2] = biological target: RAC-gamma serine/threonine-protein kinase (Homo sapiens) (UniProt Q9Y243); assay: Binding affinity to wild-type human partial length AKT3 expressed in Escherichia coli BL21 at 1 uM by Kinomescan method relative to control
In short: (§1)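 Kinome-wide competition binding panel run by an outside provider, with each compound tested at a single concentration. Activity is read against the kinase panel.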

[3] = biological target: LIM domain kinase 2 (Homo sapiens) (UniProt P53671); assay: Binding affinity to wild-type human full length LIMK2 (M1 to P638 residues) expressed in Escherichia coli BL21 at 1 uM by Kinomescan method relative to control
In short: (§2)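 Run as one kinome-wide competition binding panel with each compound at a single fixed concentration. Results were plotted as a kinome-wide selectivity map.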

[4] = biological target: Phosphatidylinositol 4,5-bisphosphate 3-kinase catalytic subunit beta isoform (Homo sapiens) (UniProt P42338); assay: Binding affinity to wild-type human partial length PIK3CB (P118 to S1070 residues) expressed in HEK293 cells at 1 uM by Kinomescan method relative to control; type: cell-based
[5] = tested on: Phosphatidylinositol 4,5-bisphosphate 3-kinase catalytic subunit alpha isoform (Homo sapiens), P42336 [H1047L]; assay: Binding affinity to human partial length PIK3CA H1047L mutant (R108 to N1068 residues) expressed in HEK293 cells at 1 uM by Kinomescan method relative to control; type: cell-based
[6] = biological target: Cyclin-dependent kinase 2 homolog (Plasmodium falciparum (isolate 3D7)) (UniProt P61075); assay: Binding affinity to wild-type Plasmodium falciparum full length PK5 (M1 to N288 residues) expressed in HEK293 cells at 1 uM by Kinomescan method relative to control; type: cell-based
[7] = biological target: Leucine-rich repeat serine/threonine-protein kinase 2 (Homo sapiens, UniProt Q5S007); assay: Inhibition of recombinant GST-tagged human LRRK2 (970 to 2527 residues) catalytic domain expressed in baculovirus expression system by ADAPTA assay
[8] = biological target: G protein-coupled receptor kinase 3 (Homo sapiens) (UniProt P35626); assay: Binding affinity to wild-type human full length GRK3 (M1 to L688 residues) expressed in HEK293 cells at 1 uM by Kinomescan method relative to control; type: cell-based; in short: as §2
[9] = biological target: High affinity nerve growth factor receptor (Homo sapiens) (UniProt P04629); assay: Binding affinity to wild-type human partial length TRKA (G475 to G790 residues) expressed in HEK293 cells at 1 uM by Kinomescan method relative to control; type: cell-based
[10] = biological target: Epithelial discoidin domain-containing receptor 1 (Homo sapiens) (UniProt Q08345); assay: Binding affinity to wild-type human partial length DDR1 (R565 to V876 residues) expressed in Escherichia coli BL21 at 1 uM by Kinomescan method relative to control
[11] = biological target: Dual specificity protein kinase CLK1 (Homo sapiens) (UniProt P49759); assay: Binding affinity to wild-type human full length CLK1 (M1 to I484 residues) expressed in Escherichia coli BL21 at 1 uM by Kinomescan method relative to control; in short: as §2
[12] = biological target: Dual specificity tyrosine-phosphorylation-regulated kinase 1B (Homo sapiens) (UniProt Q9Y463); assay: Binding affinity to wild-type human full length DYRK1B (M1 to S629 residues) expressed in Escherichia coli BL21 at 1 uM by Kinomescan method relative to control; in short: as §2
[13] = biological target: Wee1-like protein kinase 2 (Homo sapiens) (UniProt P0C1S8); assay: Binding affinity to wild-type human partial length WEE2 (M204 to K492 residues) expressed in Escherichia coli BL21 at 1 uM by Kinomescan method relative to control
[14] = biological target: Receptor-type tyrosine-protein kinase FLT3 (Homo sapiens) (UniProt P36888); assay: Binding affinity to wild-type human partial length autoinhibited FLT3 (H564 to Y969 residues) expressed in HEK293 cells at 1 uM by Kinomescan method relative to control; type: cell-based; set-up: scale not given: the % may be the effect or the level left
[15] = biological target: Rho-associated protein kinase 1 (Homo sapiens) (UniProt Q13464); assay: Binding affinity to wild-type human partial length ROCK1 (M1 to R415 residues) expressed in HEK293 cells at 1 uM by Kinomescan method relative to control; type: cell-based
[16] = biological target: Mitogen-activated protein kinase kinase kinase 4 (Homo sapiens) (UniProt Q9Y6R4); assay: Binding affinity to wild-type human partial length MAP3K4 (G1319 to E1608 residues) expressed in Escherichia coli BL21 at 1 uM by Kinomescan method relative to control
[17] = biological target: Myosin light chain kinase, smooth muscle (Homo sapiens) (UniProt Q15746); assay: Binding affinity to wild-type human full length MYLK (M854 to E1845 residues) expressed in HEK293 cells at 1 uM by Kinomescan method relative to control; type: cell-based; in short: as §2
[18] = tested on: eIF-2-alpha kinase GCN2 (Homo sapiens), Q9P2K8 [S808G]; assay: Binding affinity to wild-type human partial length GCN2 kinase domain 2 (R585 to T1018 residues) S808G mutant expressed in Escherichia coli BL21 at 1 uM by Kinomescan method relative to control
[19] = biological target: Fibroblast growth factor receptor 1 (Homo sapiens) (UniProt P11362); assay: Binding affinity to wild-type human partial length FGFR1 (P357 to V669 residues) expressed in Escherichia coli BL21 at 1 uM by Kinomescan method relative to control
[20] = biological target: 1-phosphatidylinositol 3-phosphate 5-kinase (Homo sapiens) (UniProt Q9Y2I7); assay: Binding affinity to wild-type human partial length PIKFYVE (F1512 to C2098 residues) expressed in HEK293 cells at 1 uM by Kinomescan method relative to control; type: cell-based
[21] = biological target: BDNF/NT-3 growth factors receptor (Homo sapiens) (UniProt Q16620); assay: Binding affinity to wild-type human partial length TRKB (Q547 to G838 residues) expressed in HEK293 cells at 1 uM by Kinomescan method relative to control; type: cell-based
[22] = biological target: Tyrosine-protein kinase ZAP-70 (Homo sapiens) (UniProt P43403); assay: Binding affinity to wild-type human partial length ZAP70 (D20 to G299 residues) expressed in HEK293 cells at 1 uM by Kinomescan method relative to control; type: cell-based
[23] = biological target: Phosphatidylinositol 4-phosphate 5-kinase type-1 alpha (Homo sapiens) (UniProt Q99755); assay: Binding affinity to wild-type human full length PIP5K1A (M1 to H562 residues) expressed in Escherichia coli BL21 at 1 uM by Kinomescan method relative to control; in short: as §1
[24] = biological target: Protein kinase C iota type (Homo sapiens) (UniProt P41743); assay: Binding affinity to wild-type human partial length PRKCI (H215 to V587 residues) expressed in HEK293 cells at 1 uM by Kinomescan method relative to control; type: cell-based
[25] = biological target: Dual specificity mitogen-activated protein kinase kinase 6 (Homo sapiens) (UniProt P52564); assay: Binding affinity to wild-type human partial length MEK6 (K36 to D334 residues) expressed in Escherichia coli BL21 at 1 uM by Kinomescan method relative to control

Sequence of RAC-gamma serine/threonine-protein kinase (Homo sapiens) (Q9Y243 whole entry): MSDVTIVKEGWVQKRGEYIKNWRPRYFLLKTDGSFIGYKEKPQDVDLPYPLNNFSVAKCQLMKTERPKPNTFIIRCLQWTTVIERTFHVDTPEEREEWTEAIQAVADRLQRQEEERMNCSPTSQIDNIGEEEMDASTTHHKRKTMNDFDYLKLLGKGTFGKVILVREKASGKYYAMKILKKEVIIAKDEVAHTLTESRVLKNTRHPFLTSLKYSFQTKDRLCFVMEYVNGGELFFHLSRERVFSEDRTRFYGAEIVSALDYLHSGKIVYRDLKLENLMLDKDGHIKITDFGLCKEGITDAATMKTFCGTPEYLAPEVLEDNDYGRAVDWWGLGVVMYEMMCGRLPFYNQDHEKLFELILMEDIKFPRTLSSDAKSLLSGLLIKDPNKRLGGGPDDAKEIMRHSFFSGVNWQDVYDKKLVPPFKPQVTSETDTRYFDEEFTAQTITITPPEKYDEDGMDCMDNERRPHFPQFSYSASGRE
Sequence of Wee1-like protein kinase 2 (Homo sapiens) (P0C1S8 whole entry, looked up, the tested form may be a part): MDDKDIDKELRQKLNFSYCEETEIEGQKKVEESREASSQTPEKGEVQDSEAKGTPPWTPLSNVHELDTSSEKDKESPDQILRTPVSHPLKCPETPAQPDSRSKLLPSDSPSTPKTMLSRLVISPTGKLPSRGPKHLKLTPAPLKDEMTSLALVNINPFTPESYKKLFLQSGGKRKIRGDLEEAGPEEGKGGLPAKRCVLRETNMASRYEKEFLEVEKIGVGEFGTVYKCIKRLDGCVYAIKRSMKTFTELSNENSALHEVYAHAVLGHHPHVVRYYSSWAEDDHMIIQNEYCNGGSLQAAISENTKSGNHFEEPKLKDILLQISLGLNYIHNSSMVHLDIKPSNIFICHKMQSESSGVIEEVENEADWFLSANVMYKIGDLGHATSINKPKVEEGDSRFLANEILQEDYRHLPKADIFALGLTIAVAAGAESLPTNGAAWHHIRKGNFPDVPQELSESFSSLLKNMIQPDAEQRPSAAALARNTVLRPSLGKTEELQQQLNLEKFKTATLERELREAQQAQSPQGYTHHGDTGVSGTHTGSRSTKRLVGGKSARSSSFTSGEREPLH
Sequence of G protein-coupled receptor kinase 3 (Homo sapiens) (P35626 whole entry, the tested form may be a part): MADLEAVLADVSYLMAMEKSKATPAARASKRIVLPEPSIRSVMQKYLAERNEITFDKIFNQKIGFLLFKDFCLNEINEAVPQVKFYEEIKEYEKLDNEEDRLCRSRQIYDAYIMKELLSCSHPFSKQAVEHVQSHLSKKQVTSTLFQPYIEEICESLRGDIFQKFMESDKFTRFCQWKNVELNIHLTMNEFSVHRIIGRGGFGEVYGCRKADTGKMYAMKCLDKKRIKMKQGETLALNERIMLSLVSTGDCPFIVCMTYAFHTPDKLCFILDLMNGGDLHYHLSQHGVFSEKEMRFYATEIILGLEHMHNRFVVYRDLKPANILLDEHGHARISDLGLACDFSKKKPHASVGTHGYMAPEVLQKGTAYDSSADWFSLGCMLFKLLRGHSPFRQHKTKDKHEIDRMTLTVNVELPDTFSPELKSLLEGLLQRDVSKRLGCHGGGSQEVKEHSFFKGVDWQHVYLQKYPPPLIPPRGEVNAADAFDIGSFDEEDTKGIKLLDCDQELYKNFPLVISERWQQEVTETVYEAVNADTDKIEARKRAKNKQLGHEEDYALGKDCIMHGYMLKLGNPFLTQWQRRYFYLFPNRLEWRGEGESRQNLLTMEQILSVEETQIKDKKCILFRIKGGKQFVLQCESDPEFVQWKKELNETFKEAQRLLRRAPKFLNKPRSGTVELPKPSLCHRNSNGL
Sequence of Proto-oncogene tyrosine-protein kinase receptor Ret (Homo sapiens), P07949 [V804M] (P07949 whole entry V804M, the tested form may be a part): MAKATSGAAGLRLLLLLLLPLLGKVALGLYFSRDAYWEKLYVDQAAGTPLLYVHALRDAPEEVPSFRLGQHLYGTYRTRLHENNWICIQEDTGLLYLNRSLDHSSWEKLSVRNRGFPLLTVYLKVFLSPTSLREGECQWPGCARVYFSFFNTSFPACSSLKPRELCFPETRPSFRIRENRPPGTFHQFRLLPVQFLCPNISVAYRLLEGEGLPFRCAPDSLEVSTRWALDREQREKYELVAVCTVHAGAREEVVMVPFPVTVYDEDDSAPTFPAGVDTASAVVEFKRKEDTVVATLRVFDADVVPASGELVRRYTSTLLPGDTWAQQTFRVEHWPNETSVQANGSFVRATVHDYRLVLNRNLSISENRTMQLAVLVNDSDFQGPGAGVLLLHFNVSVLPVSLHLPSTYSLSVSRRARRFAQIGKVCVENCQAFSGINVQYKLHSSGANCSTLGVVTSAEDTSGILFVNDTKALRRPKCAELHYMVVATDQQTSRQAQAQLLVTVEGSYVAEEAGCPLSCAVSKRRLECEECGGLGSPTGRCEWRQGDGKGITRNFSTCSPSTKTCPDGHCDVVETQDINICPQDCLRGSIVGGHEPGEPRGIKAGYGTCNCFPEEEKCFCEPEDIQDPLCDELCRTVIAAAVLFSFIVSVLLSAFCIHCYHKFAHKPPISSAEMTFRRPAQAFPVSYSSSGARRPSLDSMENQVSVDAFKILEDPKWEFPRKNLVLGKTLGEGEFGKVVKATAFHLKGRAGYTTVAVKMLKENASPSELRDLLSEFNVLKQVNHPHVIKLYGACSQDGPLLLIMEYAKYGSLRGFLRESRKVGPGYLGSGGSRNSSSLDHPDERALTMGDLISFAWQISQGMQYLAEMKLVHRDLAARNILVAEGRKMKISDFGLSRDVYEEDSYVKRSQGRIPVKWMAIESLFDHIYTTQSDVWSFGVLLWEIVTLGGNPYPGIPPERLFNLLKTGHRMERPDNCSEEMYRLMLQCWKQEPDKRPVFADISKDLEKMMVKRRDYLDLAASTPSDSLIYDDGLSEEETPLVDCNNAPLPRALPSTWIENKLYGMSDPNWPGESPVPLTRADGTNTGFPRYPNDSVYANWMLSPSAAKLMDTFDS
Sequence of Phosphatidylinositol 4,5-bisphosphate 3-kinase catalytic subunit alpha isoform (Homo sapiens), P42336 [H1047L] (P42336 whole entry H1047L, the tested form may be a part, canonical isoform): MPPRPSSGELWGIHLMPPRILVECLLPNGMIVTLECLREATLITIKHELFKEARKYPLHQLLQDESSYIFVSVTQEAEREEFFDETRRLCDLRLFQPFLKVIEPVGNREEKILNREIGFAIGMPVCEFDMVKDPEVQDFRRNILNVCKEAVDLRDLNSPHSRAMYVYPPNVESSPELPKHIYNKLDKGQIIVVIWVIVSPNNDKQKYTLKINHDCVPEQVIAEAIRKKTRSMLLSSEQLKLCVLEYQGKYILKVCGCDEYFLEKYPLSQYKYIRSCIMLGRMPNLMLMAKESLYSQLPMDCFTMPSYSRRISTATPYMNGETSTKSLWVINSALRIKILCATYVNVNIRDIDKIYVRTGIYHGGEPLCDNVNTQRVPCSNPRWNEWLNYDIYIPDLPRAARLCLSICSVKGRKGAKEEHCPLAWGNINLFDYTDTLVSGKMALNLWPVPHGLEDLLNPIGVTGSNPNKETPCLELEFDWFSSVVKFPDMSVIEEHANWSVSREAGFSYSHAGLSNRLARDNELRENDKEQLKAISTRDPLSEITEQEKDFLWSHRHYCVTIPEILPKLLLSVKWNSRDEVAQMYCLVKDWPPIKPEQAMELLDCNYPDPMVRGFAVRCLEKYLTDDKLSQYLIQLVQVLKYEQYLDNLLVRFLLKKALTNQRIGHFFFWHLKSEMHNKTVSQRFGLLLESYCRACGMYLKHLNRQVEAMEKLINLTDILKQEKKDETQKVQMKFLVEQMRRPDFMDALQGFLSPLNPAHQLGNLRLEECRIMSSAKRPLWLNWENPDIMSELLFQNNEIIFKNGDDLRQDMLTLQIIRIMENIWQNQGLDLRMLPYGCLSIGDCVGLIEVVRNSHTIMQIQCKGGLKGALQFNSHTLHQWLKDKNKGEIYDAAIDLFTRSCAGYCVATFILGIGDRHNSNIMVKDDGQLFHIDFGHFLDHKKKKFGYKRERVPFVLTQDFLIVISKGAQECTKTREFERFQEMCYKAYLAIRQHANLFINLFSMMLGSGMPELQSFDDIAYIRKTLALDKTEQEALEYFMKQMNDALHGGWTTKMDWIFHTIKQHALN
Sequence of Dual specificity tyrosine-phosphorylation-regulated kinase 1B (Homo sapiens) (Q9Y463 whole entry, looked up, the tested form may be a part): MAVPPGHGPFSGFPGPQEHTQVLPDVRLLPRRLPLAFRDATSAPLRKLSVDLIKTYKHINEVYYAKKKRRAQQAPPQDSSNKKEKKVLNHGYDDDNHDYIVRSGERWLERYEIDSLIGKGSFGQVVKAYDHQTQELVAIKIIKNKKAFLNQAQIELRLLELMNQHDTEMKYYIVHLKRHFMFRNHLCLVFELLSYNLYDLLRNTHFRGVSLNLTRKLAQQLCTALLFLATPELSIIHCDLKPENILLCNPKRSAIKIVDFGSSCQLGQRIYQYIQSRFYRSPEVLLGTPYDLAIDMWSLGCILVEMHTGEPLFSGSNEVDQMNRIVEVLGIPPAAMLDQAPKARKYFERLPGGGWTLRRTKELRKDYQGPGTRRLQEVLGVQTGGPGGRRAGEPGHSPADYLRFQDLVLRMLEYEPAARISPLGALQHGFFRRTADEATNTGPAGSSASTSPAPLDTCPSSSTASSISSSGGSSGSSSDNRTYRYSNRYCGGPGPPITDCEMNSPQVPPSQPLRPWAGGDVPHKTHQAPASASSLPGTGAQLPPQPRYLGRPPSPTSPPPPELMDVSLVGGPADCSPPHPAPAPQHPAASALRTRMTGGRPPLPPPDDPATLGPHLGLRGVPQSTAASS
Sequence of Cyclin-dependent kinase 2 homolog (Plasmodium falciparum (isolate 3D7)) (P61075 whole entry, the tested form may be a part): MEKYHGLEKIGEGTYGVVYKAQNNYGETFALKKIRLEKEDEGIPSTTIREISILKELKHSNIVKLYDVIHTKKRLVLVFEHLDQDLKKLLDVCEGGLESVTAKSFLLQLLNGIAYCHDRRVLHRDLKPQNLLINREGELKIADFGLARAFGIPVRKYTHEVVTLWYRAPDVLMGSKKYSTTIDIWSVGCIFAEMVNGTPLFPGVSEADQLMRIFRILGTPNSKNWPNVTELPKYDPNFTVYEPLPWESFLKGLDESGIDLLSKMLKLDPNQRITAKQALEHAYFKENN

Structure (SMILES) | Activity [1] [%] | Activity [2] [%] | Activity [3] [%] | Activity [4] [%] | Activity [5] [%] | Activity [6] [%] | IC50 [7] [nM] | Activity [8] [%] | Activity [9] [%] | Activity [10] [%] | Activity [11] [%] | Activity [12] [%] | Activity [13] [%] | Activity [14] [%] | Activity [15] [%] | Activity [16] [%] | Activity [17] [%] | Activity [18] [%] | Activity [19] [%] | Activity [20] [%] | other results
CCC(=O)Nc1ccc(C(=O)Nc2ccc(Nc3ncc4c(n3)N(C)c3ccc(C)cc3C(=O)N4C)cc2)cc1 | 70 | 100 | 89 | 50 | 70 | 94 | 714 | 70 | 78 | 86 | 98 | 100 | 97 | 85 | 72 | 100 | 78 | 94 | 82 | 98 | Activity [21]: 84%; Activity [22]: 95%; Activity [23]: 100%; Activity [24]: 66%; Activity [25]: 97%
C=CC(=O)Nc1ccc(C(=O)Nc2ccc(Nc3ncc4c(n3)N(C)c3ccc(C)cc3C(=O)N4C)cc2)cc1 | 68 | 83 | 100 | 100 | 63 | 96 | 754 | 100 | 79 | 92 | 100 | 90 | 100 | 84 | 100 | 100 | 89 | 100 | 84 | 100 | Activity [21]: 100%; Activity [22]: 97%; Activity [23]: 100%; Activity [24]: 87%; Activity [25]: 100%
